Experimental data: ChEMBL document CHEMBL4619820, “Development of Novel AKR1C3 Inhibitors as New Potential Treatment for Castration-Resistant Prostate Cancer” (J Med Chem, 2020)
The source made the active and inactive calls.

How the values were obtained:
Format in all cases: functional, cell-based
[1] = system: CWR22R; test: Inhibition of pregnenolone-induced cell proliferation of human 22Rv1 cells at 10 uM pre-incubated for 2 hrs before pregnenolone stimulation for 72 hrs by alamar blue assay
Outline: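 22Rv1 cells (AKR1C3- and AR-expressing) pretreated 2 h with agents, then cultured 72 h with 20 nM pregnenolone; viable cell number given as percent of pregnenolone-free control.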

[2] = system: CWR22R; test: Inhibition of PSA mRNA expression in human 22Rv1 cells at 10 uM pre-incubated for 2 hrs before pregnenolone stimulation for 24 hrs by RT-qPCR analysis
Outline: (§1)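 22Rv1 cells pretreated 2 h with test agents, then stimulated 24 h with 20 nM pregnenolone; AR, TMPRSS2 and PSA mRNA measured by RT-qPCR, given as ratio to pregnenolone-free control.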

[3] = system: CWR22R; test: Induction of ROS generation in human 22Rv1 cells at 10 uM by DCFH-DA dye based flow cytometric analysis
Outline: (§2)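 22Rv1 cells exposed 3 h to 10 μM inhibitor and/or abiraterone, or 50 μM enzalutamide; intracellular ROS by flow cytometry as DCF-positive cells, percent of vehicle control.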

[4] = system: CWR22R; test: Induction of apoptosis in human 22Rv1 cells pre-incubated for 2 hrs before addition of pregnenolone for 24 hrs
[5] = system: CWR22R; test: Inhibition of AR mRNA expression in human 22Rv1 cells at 10 uM pre-incubated for 2 hrs before pregnenolone stimulation for 24 hrs by RT-qPCR analysis; outline: as §1
[6] = system: CWR22R; test: Inhibition of TMPRSS2 mRNA expression in human 22Rv1 cells at 10 uM pre-incubated for 2 hrs before pregnenolone stimulation for 24 hrs by RT-qPCR analysis; outline: as §1
[7] = system: CWR22R; test: Induction of apoptosis in human 22Rv1 cells assessed as effect on cleaved caspase-3 protein expression level at 50 uM pre-incubated for 2 hrs before addition of pregnenolone for 24 hrs by Western blot analysis
Outline: (§3)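 Apoptotic markers in 22Rv1: 2 h pretreatment with or without 10 μM inhibitor and/or 50 μM enzalutamide, then 24 h 20 nM pregnenolone; Bax/Bcl-2 ratio as percent of control; cleaved caspase-3 also by immunofluorescence with DAPI.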

[8] = system: CWR22R; test: Induction of ROS generation in human 22Rv1 cells at 50 uM by DCFH-DA dye based flow cytometric analysis; outline: as §2
[9] = system: CWR22R; test: Induction of apoptosis in human 22Rv1 cells assessed as effect on Bax protein expression level at 50 uM pre-incubated for 2 hrs before addition of pregnenolone for 24 hrs by Western blot analysis; outline: as §3
[10] = system: CWR22R; test: Induction of apoptosis in human 22Rv1 cells assessed as increase in cleaved caspase-3 level at 50 uM pre-incubated for 2 hrs before addition of pregnenolone for 24 hrs by Western blot analysis; outline: as §3
[11] = system: CWR22R; test: Induction of cell death in human 22Rv1 cells 50 uM pre-incubated for 2 hrs before addition of pregnenolone for 24 hrs
[12] = system: CWR22R; test: Induction of apoptosis in human 22Rv1 cells assessed as effect on cleaved PARP protein expression level at 50 uM pre-incubated for 2 hrs before addition of pregnenolone for 24 hrs by Western blot analysis; outline: as §3

C[C@]12CC[C@H](O)CC1=CC[C@@H]1[C@@H]2CC[C@]2(C)C(c3cccnc3)=CC[C@@H]12
active: inhibition [1] | inhibition [2] | Activity [3] | Activity [4] | inhibition [5] | inhibition [6]

CNC(=O)c1ccc(N2C(=S)N(c3ccc(C#N)c(C(F)(F)F)c3)C(=O)C2(C)C)cc1F
active: inhibition [1] | Activity [7] | Activity [8] | Activity [9] | inhibition [2] | Activity [10] | inhibition [5] | inhibition [6] | Activity [11] | Activity [12]
